In brackets after ≈: the same amount, converted by molar mass. Activity calls are given as the source filed them. The rule behind the calls is not given here.
Legend:
Nucleic Acid = experiment: Binding affinity to calf thymus DNA assessed as change in melting temperature at compound to DNA ratio of 1:5 after 18 hrs at pH 7; format: nucleic-acid assay; settings: Bos taurus
In short: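 Thermal melting of calf thymus DNA in 10 mM sodium phosphate with 1 mM Na2EDTA, pH 7.00. Compound was added from DMSO stock at a fixed 1:5 compound:DNA molar ratio. The mix was incubated 18 h at 37 °C, then A260 was monitored while heating at 1 °C/min over 40–90 °C. ΔTm is relative to DNA alone.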

A-431 = experiment: Cytotoxicity against human A431 cells after 48 hrs by MTT assay; format: functional, cell-based; settings: A-431, 48 h
In short: (§1)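 MTT assay. Medium with 10% FBS and 2 mM L-glutamine was DMEM for A431 and Colo-205, RPMI for A549, and MEM for MCF-7. Cultures were preincubated 24 h at 37 °C, 5% CO2. 1 × 10⁴ cells (trypan blue count) were exposed to 200, 100, 50, 25 and 10 concentration levels for 48 h at 37 °C. MTT was added for 4 h, formazan dissolved in DMSO, and A570 read. IC50 was curve-fitted from viability versus untreated cells, three experiments.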

MCF7 = experiment: Cytotoxicity against human MCF7 cells after 48 hrs by MTT assay; format: functional, cell-based; settings: MCF7, 48 h; in short: as §1
A549 = experiment: Cytotoxicity against human A549 cells after 48 hrs by MTT assay; format: functional, cell-based; settings: A549, 48 h; in short: as §1
COLO 205 = experiment: Cytotoxicity against human COLO205 cells after 48 hrs by MTT assay; format: functional, cell-based; settings: COLO 205, 48 h; in short: as §1
[1] = molecular target: T1, Kinesin-like protein KIF11 (Homo sapiens, UniProt P52732); experiment: Inhibition of HsEg5
T1 sequence (P52732 whole entry): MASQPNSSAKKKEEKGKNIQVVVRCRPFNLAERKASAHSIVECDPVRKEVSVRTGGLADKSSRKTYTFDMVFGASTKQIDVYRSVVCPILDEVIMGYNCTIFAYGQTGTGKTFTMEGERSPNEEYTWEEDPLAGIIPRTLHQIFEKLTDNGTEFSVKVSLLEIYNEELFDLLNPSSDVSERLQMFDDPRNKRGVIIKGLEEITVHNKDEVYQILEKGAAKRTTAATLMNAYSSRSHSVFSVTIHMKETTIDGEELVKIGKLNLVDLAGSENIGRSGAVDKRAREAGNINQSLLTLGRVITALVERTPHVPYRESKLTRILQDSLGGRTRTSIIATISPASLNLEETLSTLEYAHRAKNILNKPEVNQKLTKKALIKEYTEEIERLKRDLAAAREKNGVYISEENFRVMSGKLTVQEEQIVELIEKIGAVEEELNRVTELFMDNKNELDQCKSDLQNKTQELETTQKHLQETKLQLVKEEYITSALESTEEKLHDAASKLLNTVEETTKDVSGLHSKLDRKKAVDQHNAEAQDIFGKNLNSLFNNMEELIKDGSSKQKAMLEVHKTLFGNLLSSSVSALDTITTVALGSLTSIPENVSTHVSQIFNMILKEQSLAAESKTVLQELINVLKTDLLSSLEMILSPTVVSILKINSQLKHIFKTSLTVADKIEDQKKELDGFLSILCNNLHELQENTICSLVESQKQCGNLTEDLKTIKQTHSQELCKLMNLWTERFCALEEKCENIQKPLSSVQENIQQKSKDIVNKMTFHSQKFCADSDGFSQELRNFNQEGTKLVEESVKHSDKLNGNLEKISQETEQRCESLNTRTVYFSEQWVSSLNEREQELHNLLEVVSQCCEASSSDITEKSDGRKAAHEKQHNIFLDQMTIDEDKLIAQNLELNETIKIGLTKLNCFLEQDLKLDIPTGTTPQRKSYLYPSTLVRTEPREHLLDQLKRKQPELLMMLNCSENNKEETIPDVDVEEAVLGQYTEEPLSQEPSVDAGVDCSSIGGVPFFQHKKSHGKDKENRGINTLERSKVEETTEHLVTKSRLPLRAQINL

Bacillus subtilis [2] = experiment: Antibacterial activity against Bacillus subtilis assessed as zone of inhibition at 50 ug/ml by agar plate method; format: functional, organism-based
In short: (§2)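 Well diffusion on Mueller-Hinton agar. Inoculum from 3–5 colonies was grown in nutrient broth and adjusted to 0.5 McFarland (about 1 × 10⁸ CFU/mL), then swabbed over the plate. Compounds were dissolved in DMSO and added to duplicate 6 mm wells. Plates were incubated 18 h at 37 °C, and inhibition zone diameter was read to the nearest mm. Ciprofloxacin was the positive control and DMSO the negative control.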

Klebsiella pneumoniae [3] = experiment: Antibacterial activity against Klebsiella pneumoniae assessed as zone of inhibition at 50 ug/ml by agar plate method; format: functional, organism-based; in short: as §2
HT-29 = experiment: Cytotoxicity against human HT-29 cells after 48 hrs by MTT assay; format: functional, cell-based; settings: HT-29, 48 h
Klebsiella pneumoniae [4] = experiment: Antibacterial activity against Klebsiella pneumoniae assessed as zone of inhibition at 100 ug/ml by agar plate method; format: functional; settings: read-out: IZ; in short: as §2
Bacillus subtilis [5] = experiment: Antibacterial activity against Bacillus subtilis assessed as zone of inhibition at 100 ug/ml by agar plate method; format: functional; settings: read-out: IZ; in short: as §2
Escherichia coli [6] = experiment: Antibacterial activity against Escherichia coli assessed as zone of inhibition at 100 ug/ml by agar plate method; format: functional; settings: read-out: IZ; in short: as §2
[7] = system: Staphylococcus epidermidis; experiment: Antibacterial activity against Staphylococcus epidermidis assessed as zone of inhibition at 50 ug/ml by agar plate method; format: functional, organism-based; in short: as §2
Pseudomonas aeruginosa [8] = experiment: Antibacterial activity against Pseudomonas aeruginosa assessed as zone of inhibition at 100 ug/ml by agar plate method; format: functional; settings: read-out: IZ; in short: as §2
Staphylococcus aureus [9] = experiment: Antibacterial activity against Staphylococcus aureus assessed as zone of inhibition at 100 ug/ml by agar plate method; format: functional; settings: read-out: IZ; in short: as §2
[10] = system: Staphylococcus epidermidis; experiment: Antibacterial activity against Staphylococcus epidermidis assessed as zone of inhibition at 100 ug/ml by agar plate method; format: functional; settings: read-out: IZ; in short: as §2
Escherichia coli [11] = experiment: Antibacterial activity against Escherichia coli assessed as zone of inhibition at 50 ug/ml by agar plate method; format: functional, organism-based; in short: as §2
Staphylococcus aureus [12] = experiment: Antibacterial activity against Staphylococcus aureus assessed as zone of inhibition at 50 ug/ml by agar plate method; format: functional; settings: read-out: IZ; in short: as §2
Pseudomonas aeruginosa [13] = experiment: Antibacterial activity against Pseudomonas aeruginosa assessed as zone of inhibition at 50 ug/ml by agar plate method; format: functional; settings: read-out: IZ; in short: as §2

Compound	ΔTm (Nucleic Acid) [°C]	IC50 (A-431) [µg/mL]	IC50 (MCF7) [µg/mL]	IC50 (A549) [µg/mL]	IC50 (COLO 205) [µg/mL]	IC50 [1] [µM]	Activity (Bacillus subtilis [2])	Activity (Klebsiella pneumoniae [3])	IC50 (HT-29) [µg/mL]	zone of inhibition at 100 µg/mL (Klebsiella pneumoniae [4]) [mm]	zone of inhibition at 100 µg/mL (Bacillus subtilis [5]) [mm]	zone of inhibition at 100 µg/mL (Escherichia coli [6]) [mm]	Activity [7]	zone of inhibition at 100 µg/mL (Pseudomonas aeruginosa [8]) [mm]	zone of inhibition at 100 µg/mL (Staphylococcus aureus [9]) [mm]	zone of inhibition at 100 µg/mL [10] [mm]	Activity (Escherichia coli [11])	zone of inhibition at 50 µg/mL (Staphylococcus aureus [12]) [mm]	zone of inhibition at 50 µg/mL (Pseudomonas aeruginosa [13]) [mm]
CCOC(=O)C1=C(C)NC(=S)NC1c1cccc(O)c1 (stereo not drawn) [MONASTROL]	0	53 (≈ 181 µM)	45 (≈ 154 µM)	118 (≈ 404 µM)	164 (≈ 561 µM)	14	–	–	–	–	–	–	–	–	–	–	–	–	–
CCOC(=O)C1=C(C)NC(=S)NC1c1ccc(OCCCCCOc2ccc(C3NC(=S)NC(C)=C3C(=O)OCC)cc2OC)c(OC)c1 (stereo not drawn)	–	124 (≈ 174 µM)	180 (≈ 252 µM)	> 200	113 (≈ 159 µM)	–	inactive	inactive	> 200	10	8	10	inactive	20	19	10	inactive	10	12
